The test system of assay [1] is Neisseria meningitidis. Put plainly: Inhibition of Neisseria meningitidis alpha-1,4-galactosyltransferase assessed as rate constant for enzyme activity at 2 uM using lactose as substrate preincubated with substrate measured after 20 mins in presence of UDP-Gal. The procedure, abridged: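 Activity measured at a series of inhibitor concentrations (0.5-200 µM range overall) after pre-incubation with LgtC for 0, 5, 10, 20 and 30 min, using the pre-incubation protocols (lactose 2 mM, UDP-Gal 28 µM, 20 min at 30 °C, malachite green); % of DMSO control plotted semi-logarithmically versus pre-incubation time to give kobs; kobs versus concentration gave Ki and kinact; triplicate.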

The subject of assay [2] is Neisseria meningitidis. Put plainly: Inhibition of Neisseria meningitidis alpha-1,4-galactosyltransferase assessed as consumption of donor UDP-Gal by measuring turnover rate at 0.1 to 50 uM using lactose as substrate preincubated for 180 mins followed by lactose and UDP-Gal addition measured after 20 mins by malachite green dye-based assay relative to total UDP-Gal used.

Assay [3] relates to Neisseria meningitidis. Put plainly: Inhibition of Neisseria meningitidis alpha-1,4-galactosyltransferase assessed as consumption of donor UDP-Gal by measuring turnover rate at 0.1 to 100 uM using lactose as substrate preincubated for 30 mins followed by lactose and UDP-Gal addition measured after 20 mins by malachite green dye-based assay relative to total UDP-Gal used.

The text below walks through data of ChEMBL document CHEMBL4052634, “Covalent inhibitors of LgtC: A blueprint for the discovery of non-substrate-like inhibitors for bacterial glycosyltransferases” (Bioorg Med Chem, 2017).

Usually inhibition stands for the change of the read-out against control, counted positive when it falls.

For the compound `COc1ccc(/C=C2\C(=O)N(c3ccccc3)N=C2C(F)(F)F)cc1Br`, the K in assay [1] stood at 0.012 min⁻¹. The inhibition in assay [2] came out at 26%.

Consider `O=C1/C(=C\c2cccc(OCc3ccccc3)c2)C(C(F)(F)F)=NN1c1ccccc1`, for which, in assay [3], the inhibition came to 24%.
